Assay results from ChEMBL document CHEMBL5712900, “JQ1 affects BRD2-dependent and independent transcription regulation without disrupting H4-hyperacetylated chromatin states” (2018).
The source made the active and inactive calls.

What was measured:
NCI-H23 [1] = assay: Effect in H3K27ac global level in human NCI-H23 cells at 500 nM incubated for 24 hrs by Chip-seq assay; type: functional, cell-based
NCI-H23 [2] = assay: Induction of apoptosis in human NCI-H23 cells at 5 to 5000 nM incubated for 24 hsr by Green Apoptosis assay; type: functional, cell-based; conditions: dose 5-5000 nM, time 24.0 hrs
How it was run: (§1)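 RFP-labelled H23 cells were seeded at 8,000 cells/well one day ahead and given JQ1 at 5, 50, 500, 1,000 or 5,000 nM. For apoptosis, Caspase-3/7 Green reagent (DEVD–NucView488) was added with the drug. Plates were imaged hourly for 24 h. Red (proliferating) or green (apoptotic) objects were counted per image and expressed as fold change versus 0 h.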

NCI-H23 [3] = assay: Antiproliferation activity against human NCI-H23 cells assessed as decrease in cell proliferation at 5 to 5000 nM incubated for 24 hrs by Green Apoptosis Assay; type: functional, cell-based; conditions: dose 5-5000 nM; how it was run: as §1
NCI-H23 [4] = assay: Down regulation of FOSL1 protein expression in human NCI-H23 cells at 500 nM measured after 3 to 24 hrs by […]; type: functional, cell-based; conditions: time 3-24 hrs
NCI-H23 [5] = assay: Down regulation of FOSL1 gene expression in human NCI-H23 cells at 500 nM measured after 3 to 24 hrs by qPCR analysis; type: functional, cell-based; conditions: time 3-24 hrs
How it was run: (§2)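 H23 cells were grown in RPMI-1640 with 10% FBS and plated 48 h before treatment at 170,000 cells/ml. Medium was replaced with fresh medium containing 500 nM JQ1 or matched DMSO, and cells were harvested at 3, 6, 12 and 24 h. Total RNA was extracted with TRIzol and assayed by SYBR qPCR (40 cycles). Expression was normalized to GAPDH and compared with DMSO. There were three biological replicates, each run in duplicate twice.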

NCI-H23 [6] = assay: Effect in H4K5acK8ac global level Promoter region in human NCI-H23 cells at 500 nM incubated for 24 hrs by Chip-seq assay; type: functional, cell-based
How it was run: (§3)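 H23 cells received 500 nM JQ1 or DMSO for 24 h and then underwent formaldehyde crosslinking. For spike-in ChIP-seq, H23 chromatin was mixed with Drosophila chromatin at 400:1 for H4K5acK8ac or 600:1 for BRD2, adding anti-H2Av antibody. Reads were normalized to Drosophila counts, with two biological replicates. Signals were averaged over peaks from untreated cells, and differential H4K5acK8ac peaks were called at FDR <0.05.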

NCI-H23 [7] = assay: Effect in H4K5acK8ac global level enhancer region in human NCI-H23 cells at 500 nM incubated for 24 hrs by Chip-seq assay; type: functional, cell-based; how it was run: as §3
NCI-H23 [8] = assay: Effect in H4K5acK8ac global level super enhancer region in human NCI-H23 cells at 500 nM incubated for 24 hrs by Chip-seq assay; type: functional, cell-based; how it was run: as §3
NCI-H23 [9] = assay: Effect in H4K5acK8ac subpopulation level in human NCI-H23 cells at 500 nM incubated for 24 hrs by Chip-seq assay; type: functional; how it was run: as §3
NCI-H23 [10] = assay: Effect in H3K27ac subpopulation level in human NCI-H23 cells at 500 nM incubated for 24 hrs by Chip-seq assay; type: functional, cell-based
NCI-H23 [11] = assay: Down regulation of BRD2 gene expression in human NCI-H23 cells at 500 nM measured after 3 to 24 hrs by qPCR analysis; type: functional, cell-based; conditions: time 3-24 hrs; how it was run: as §2
NCI-H23 [12] = assay: Down regulation of BRD4 gene expression in human NCI-H23 cells at 500 nM measured after 3 to 24 hrs by qPCR analysis; type: functional, cell-based; conditions: time 3-24 hrs; how it was run: as §2
NCI-H23 [13] = assay: Down regulation of CFLAIR gene expression in human NCI-H23 cells at 500 nM measured after 3 to 24 hrs by qPCR analysis; type: functional, cell-based; conditions: time 3-24 hrs; how it was run: as §2
NCI-H23 [14] = assay: Down regulation of BCL2 gene expression in human NCI-H23 cells at 500 nM measured after 3 to 24 hrs by qPCR analysis; type: functional, cell-based; conditions: time 3-24 hrs; how it was run: as §2
NCI-H23 [15] = assay: Down regulation of WNT2 gene expression in human NCI-H23 cells at 500 nM measured after 3 to 24 hrs by qPCR analysis; type: functional, cell-based; conditions: time 3-24 hrs; how it was run: as §2
NCI-H23 [16] = assay: Down regulation of WNT5A-2 gene expression in human NCI-H23 cells at 500 nM measured after 3 to 24 hrs by qPCR analysis; type: functional, cell-based; conditions: time 3-24 hrs; how it was run: as §2
NCI-H23 [17] = assay: Effect on CTNNB1 gene expression in human NCI-H23 cells at 500 nM measured after 3 to 24 hrs by qPCR analysis; type: functional, cell-based; conditions: time 3-24 hrs; how it was run: as §2
NCI-H23 [18] = assay: Upregulation of MYC gene expression in human NCI-H23 cells at 500 nM measured after 3 to 24 hrs by qPCR analysis; type: functional, cell-based; conditions: time 3-24 hrs; how it was run: as §2
[19] = biological target: Bromodomain-containing protein 2 (Homo sapiens) (UniProt P25440); conditions: NCI-H23, dose 500.0 nM, time 24.0 hrs
Sequence of Bromodomain-containing protein 2 (Homo sapiens) (P25440 whole entry, looked up): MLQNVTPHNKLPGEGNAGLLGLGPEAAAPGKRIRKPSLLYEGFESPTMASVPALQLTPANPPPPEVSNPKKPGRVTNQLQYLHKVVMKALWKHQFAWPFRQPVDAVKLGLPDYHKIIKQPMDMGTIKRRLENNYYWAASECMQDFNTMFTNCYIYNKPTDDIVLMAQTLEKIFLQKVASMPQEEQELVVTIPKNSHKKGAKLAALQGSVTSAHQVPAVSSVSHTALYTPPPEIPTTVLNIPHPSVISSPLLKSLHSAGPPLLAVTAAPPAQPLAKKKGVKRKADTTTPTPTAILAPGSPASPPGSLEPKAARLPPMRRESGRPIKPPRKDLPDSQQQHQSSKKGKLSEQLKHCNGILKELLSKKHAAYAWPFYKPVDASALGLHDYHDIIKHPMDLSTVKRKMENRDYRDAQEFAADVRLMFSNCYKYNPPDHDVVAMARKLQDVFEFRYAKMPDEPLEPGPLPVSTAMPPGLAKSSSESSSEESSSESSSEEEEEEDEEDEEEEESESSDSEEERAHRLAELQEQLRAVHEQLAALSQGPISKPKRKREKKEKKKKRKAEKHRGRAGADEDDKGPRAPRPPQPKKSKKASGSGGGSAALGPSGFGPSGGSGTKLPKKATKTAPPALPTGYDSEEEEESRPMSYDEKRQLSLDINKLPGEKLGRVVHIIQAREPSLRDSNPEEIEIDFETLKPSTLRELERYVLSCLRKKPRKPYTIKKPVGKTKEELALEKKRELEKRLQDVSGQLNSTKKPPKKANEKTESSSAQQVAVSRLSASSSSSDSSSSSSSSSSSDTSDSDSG

Cc1sc2c(c1C)C(c1ccc(Cl)cc1)=N[C@@H](CC(=O)OC(C)(C)C)c1nnc(C)n1-2
2: fold change (FC) (NCI-H23 [9])
100%: inhibition [19]
active: Activity (NCI-H23 [2]) | Activity (NCI-H23 [3]) | Activity (NCI-H23 [4]) | Activity (NCI-H23 [5]) | Activity (NCI-H23 [10]) | Activity (NCI-H23 [13]) | Activity (NCI-H23 [14]) | Activity (NCI-H23 [15]) | Activity (NCI-H23 [16]) | Activity (NCI-H23 [17]) | Activity (NCI-H23 [18])
inactive: Activity (NCI-H23 [1]) | Activity (NCI-H23 [6]) | Activity (NCI-H23 [7]) | Activity (NCI-H23 [8]) | Activity (NCI-H23 [11]) | Activity (NCI-H23 [12])
